We go through 28 compounds from ChEMBL document CHEMBL2406998, “Discovery of benzamide analogs as negative allosteric modulators of human neuronal nicotinic receptors: pharmacophore modeling and structure-activity relationship studies” (Bioorg Med Chem, 2013).

Activity calls are given as the source filed them. The rule behind the calls is not given here.

Test [1] concerns the target T1, Neuronal acetylcholine receptor; alpha4/beta2 (Homo sapiens, UniProt P17787+P43681). The test is described as follows: Agonist activity at human alpha4beta2 nAChR. Type of test: protein-complex assay. In a few lines:
(§1)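 HEK tsA201 cells stably expressing the human receptor subtype, plated 24 h ahead at 37 °C, 5% CO2 in supplemented DMEM to a ~100% confluent monolayer. Washed with HEPES-buffered Krebs, loaded 1 h at room temperature with 50% Calcium 5 NW dye. Compounds as HCl salts from 0.01 M DMSO stocks, six concentrations 0.1–100 µM in HBK. Intracellular calcium fluorescence read every 1.5 s (ex 485/em 525 nm).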

For test [2], the target named is T2, Neuronal acetylcholine receptor; alpha3/beta4 (Homo sapiens, UniProt P30926+P32297). The test is described as follows: Agonist activity at human alpha3beta4 nAChR. It counts as protein-complex assay. In a few lines: as §1
T2 sequence (P30926 whole entry): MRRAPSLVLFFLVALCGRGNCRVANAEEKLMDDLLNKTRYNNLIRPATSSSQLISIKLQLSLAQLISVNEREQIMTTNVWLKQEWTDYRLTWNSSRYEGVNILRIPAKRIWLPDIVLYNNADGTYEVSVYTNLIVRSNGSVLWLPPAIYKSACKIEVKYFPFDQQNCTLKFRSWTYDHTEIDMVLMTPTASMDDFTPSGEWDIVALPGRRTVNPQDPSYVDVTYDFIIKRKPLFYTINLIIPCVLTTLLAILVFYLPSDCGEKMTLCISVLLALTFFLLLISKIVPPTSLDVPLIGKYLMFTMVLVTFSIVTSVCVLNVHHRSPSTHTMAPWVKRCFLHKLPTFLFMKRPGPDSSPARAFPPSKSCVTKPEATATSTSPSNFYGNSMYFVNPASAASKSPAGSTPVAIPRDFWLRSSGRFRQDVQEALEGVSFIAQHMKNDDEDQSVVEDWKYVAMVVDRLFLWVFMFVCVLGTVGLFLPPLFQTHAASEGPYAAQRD
T2 sequence (P32297 whole entry): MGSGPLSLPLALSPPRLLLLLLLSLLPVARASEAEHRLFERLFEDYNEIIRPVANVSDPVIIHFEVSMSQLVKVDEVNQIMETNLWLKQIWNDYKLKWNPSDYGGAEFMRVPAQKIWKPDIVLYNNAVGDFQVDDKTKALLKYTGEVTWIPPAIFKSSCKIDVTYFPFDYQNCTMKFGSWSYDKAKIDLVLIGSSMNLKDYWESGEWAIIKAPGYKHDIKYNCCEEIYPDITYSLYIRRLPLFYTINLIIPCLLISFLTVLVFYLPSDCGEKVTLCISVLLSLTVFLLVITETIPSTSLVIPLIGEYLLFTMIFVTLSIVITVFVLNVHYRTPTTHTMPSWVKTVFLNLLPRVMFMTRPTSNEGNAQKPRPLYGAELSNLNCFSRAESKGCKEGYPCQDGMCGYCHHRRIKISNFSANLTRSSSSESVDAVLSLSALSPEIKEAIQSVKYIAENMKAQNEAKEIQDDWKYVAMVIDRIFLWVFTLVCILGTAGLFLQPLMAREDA
Test [3] concerns the target T1, Neuronal acetylcholine receptor; alpha4/beta2. Put plainly: Antagonist activity at human alpha4beta2 nAChR expressed in HEK-tsA201 cells assessed as inhibition of epibatidine-induced intracellular calcium level by fluorescence plate reader analysis. Type of test: cell-based. In a few lines: (§2)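 Stably transfected HEK tsA201 cells were plated 24 h ahead and grown at 37 °C, 5% CO2 in supplemented DMEM to a ~100% confluent monolayer. They were washed with HEPES-buffered Krebs, then loaded with 50% Calcium 5 NW dye for 1 h at room temperature. Compounds (HCl salts, six concentrations 0.1–100 µM, DMSO <1%) were tested against 1 µM epibatidine. Fluorescence was read at ex 485/em 525 nm every 1.5 s.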
A general note: Calcium assays in cells follow changes in intracellular calcium, usually with a dye or a luminescent sensor.

For test [4], the target named is T2, Neuronal acetylcholine receptor; alpha3/beta4. Put plainly: Antagonist activity at human alpha3beta4 nAChR expressed in HEK-tsA201 cells assessed as inhibition of epibatidine-induced intracellular calcium level by fluorescence plate reader analysis. It counts as cell-based. In a few lines: as §2
For a further test, the species on record is Homo sapiens. The test is described as follows: Selectivity ratio of IC50 for human alpha3beta4 nAChR to IC50 for human alpha4beta2 nAChR.
In test [5] the target is T1, Neuronal acetylcholine receptor; alpha4/beta2. Put plainly: Non-competitive antagonist activity at human alpha4beta2 nAChR expressed in HEK-tsA201 cells assessed as intracellular calcium level at 0.1 to 100 uM by fluorescence plate reader analysis in presence of epibatidine. Type of test: cell-based. In a few lines: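 Epibatidine concentration-response curves were run with and without test compound on hα4β2-expressing HEK tsA201 cells. The read-out was the calcium accumulation assay: cells loaded with Calcium 5 NW dye for 1 h at room temperature in HEPES-buffered Krebs, fluorescence read at ex 485/em 525 nm every 1.5 s. Compound dilutions of 0.1–100 µM were made from DMSO stocks, with DMSO below 1%.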

T1 sequence (P17787 whole entry): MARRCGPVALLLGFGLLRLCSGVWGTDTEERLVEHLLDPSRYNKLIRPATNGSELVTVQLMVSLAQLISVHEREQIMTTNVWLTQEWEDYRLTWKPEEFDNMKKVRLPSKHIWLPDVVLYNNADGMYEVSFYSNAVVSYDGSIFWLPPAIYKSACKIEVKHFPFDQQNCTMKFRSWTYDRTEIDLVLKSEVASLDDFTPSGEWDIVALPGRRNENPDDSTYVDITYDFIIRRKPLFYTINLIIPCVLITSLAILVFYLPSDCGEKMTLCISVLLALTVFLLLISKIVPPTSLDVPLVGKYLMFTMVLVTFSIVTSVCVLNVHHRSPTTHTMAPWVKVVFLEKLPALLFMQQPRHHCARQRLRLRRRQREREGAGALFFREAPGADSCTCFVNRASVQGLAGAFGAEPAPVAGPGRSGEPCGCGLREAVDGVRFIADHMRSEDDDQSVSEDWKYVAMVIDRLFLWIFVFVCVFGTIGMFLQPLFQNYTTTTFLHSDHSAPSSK
T1 sequence (P43681 whole entry): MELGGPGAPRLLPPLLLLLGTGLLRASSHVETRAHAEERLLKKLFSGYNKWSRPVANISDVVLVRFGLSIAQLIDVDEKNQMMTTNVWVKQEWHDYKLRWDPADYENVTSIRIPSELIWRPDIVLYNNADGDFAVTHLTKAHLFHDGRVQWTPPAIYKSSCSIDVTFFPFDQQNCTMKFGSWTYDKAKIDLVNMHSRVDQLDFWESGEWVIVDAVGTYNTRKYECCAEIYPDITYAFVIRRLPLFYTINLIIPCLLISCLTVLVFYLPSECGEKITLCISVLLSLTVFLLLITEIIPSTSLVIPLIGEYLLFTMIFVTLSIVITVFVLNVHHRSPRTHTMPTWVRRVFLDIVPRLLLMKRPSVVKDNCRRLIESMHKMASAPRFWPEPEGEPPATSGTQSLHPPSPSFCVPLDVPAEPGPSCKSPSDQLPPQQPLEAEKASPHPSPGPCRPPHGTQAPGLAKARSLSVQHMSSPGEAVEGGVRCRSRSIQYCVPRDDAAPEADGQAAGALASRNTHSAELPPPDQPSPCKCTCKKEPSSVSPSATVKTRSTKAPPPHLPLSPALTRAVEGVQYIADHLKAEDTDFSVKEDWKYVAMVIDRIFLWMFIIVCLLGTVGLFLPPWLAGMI

In the case of `C=CCOc1ccc(C(=O)Nc2cccc(CC)n2)cc1`, the outcome in test [1] and in test [2] was inactive.
With `CCCCNc1cccc(NC(=O)c2ccc(OCCC)cc2)n1`, the outcome in test [1] and in test [2] was inactive.
On to `CCCOc1ccc(C(=O)Nc2cccc(Br)n2)cc1`, for which the outcome in test [1] was inactive.
For `C=CCOc1ccc(C(=O)Nc2cccc(NCCCC)n2)cc1`, the outcome in test [1] and in test [2] was inactive.
The IC50 is the concentration that gives 50% inhibition. `CCCOc1ccc(C(=O)Nc2cnccn2)cc1`: the result in test [1] and in test [2] was inactive. In test [3], the 50% inhibitory concentration (IC50) amounted to 23.2 µM.
Consider `CCCCCCNc1cccc(NC(=O)c2ccc(OCCC)cc2)n1`, for which the result in test [1] and in test [2] was inactive.
Consider `COc1cc2c3cc1Oc1cc(ccc1O)C[C@@H]1c4c(cc(OC)c(O)c4Oc4ccc(cc4)C[C@@H]3N(C)CC2)CC[N+]1(C)C`, for which the IC50 in test [3] was found to be 9.2 µM; in test [4], 6.8 µM.
With `C=CCOc1ccc(C(=O)Nc2cccc(Br)n2)cc1`, the result in test [1] and in test [2] was inactive.
With `C#CCOc1ccc(C(=O)Nc2cccc(C)n2)cc1`, the result in test [1] and in test [2] was inactive. In the test listed under Homo sapiens, the Ratio IC50 is 1.1. Besides, the IC50 in test [3] stood at 19.4 µM; in test [4], 21.7 µM.
As for `CCCOc1ccc(C(=O)Nc2cccc(Nc3ccc(F)cc3)n2)cc1`, the result in test [1] and in test [2] was inactive.
Turning to `C=CCOc1ccc(C(=O)Nc2cccc(Cl)n2)cc1`, the result in test [1] was inactive.
As for `CCCOc1ccc(C(=O)Nc2cccc(Nc3cccc(F)c3)n2)cc1`, the result in test [1] and in test [2] was inactive.
For the compound `C=CCOc1ccc(C(=O)Nc2ccccn2)cc1`, the result in test [1] and in test [2] was inactive.
`CCCOc1ccc(C(=O)Nc2cccc(Nc3ccc(OC)cc3)n2)cc1`: the result in test [1] and in test [2] was inactive.
In the case of `CCCOc1ccc(C(=O)Nc2cccc(NCc3ccccc3)n2)cc1`, the outcome in test [1] and in test [2] was inactive.
With `CCCOc1ccc(C(=O)Nc2cccc(Cl)n2)cc1`, the result in test [1] was inactive.
Take `CCCCCNc1cccc(NC(=O)c2ccc(OCCC)cc2)n1`: the result in test [1] and in test [2] was inactive.
In the case of `C=CCOc1ccc(C(=O)Nc2cccc(NCCC)n2)cc1`, the outcome in test [1] and in test [2] was inactive.
As to `C=C(C)COc1ccc(C(=O)Nc2cccc(C)n2)cc1`, the outcome in test [1] and in test [2] was inactive. In the test listed under Homo sapiens, the Ratio IC50 is 1.3. The values for the IC50 in test [3] and in test [4] were 19.6 µM and 24.7 µM, respectively.
As to `CCCNc1cccc(NC(=O)c2ccc(OCCC)cc2)n1`, the outcome in test [1] and in test [2] was inactive.
Consider `CCCOc1ccc(C(=O)Nc2cccc(CC)n2)cc1`, for which the outcome in test [1] and in test [2] was inactive.
Turning to `CCOc1ccc(C(=O)Nc2cc(C)cc(C)n2)cc1`, the result in test [1] and in test [2] was inactive. The Ratio IC50 in the test listed under Homo sapiens is 1. In addition, the IC50 in test [3] came to 17.1 µM; in test [4], 17.4 µM.
For `CCCOc1ccc(C(=O)Nc2cccc(Nc3ccccc3)n2)cc1`, the outcome in test [1] and in test [2] was inactive.
Regarding `CCCOc1ccc(C(=O)Nc2cccc(Nc3ccc(Cl)cc3)n2)cc1`, the outcome in test [1] and in test [2] was inactive.
Take `C=CCOc1ccc(C(=O)Nc2cccc(C)n2)cc1`: the result in test [1] and in test [2] was inactive. The outcome in test [5] was Active.
For the compound `CCCOc1ccc(C(=O)Nc2cccc(N3CCCCC3)n2)cc1`, the outcome in test [1] and in test [2] was inactive.
In the case of `CNC1(C)C2CCC(C2)C1(C)C` (stereo not drawn) [MECAMYLAMINE], the IC50 in test [3] stood at 0.6 µM.
On to `CCCOc1ccc(C(=O)Nc2cccc(Nc3ccccc3F)n2)cc1`, for which the result in test [1] and in test [2] was inactive.
